Experiments:
[1] = In vitro stimulation of 2-Deoxyglucose uptake in L6 myocytes from rat skeletal myoblasts at a concentration of 10 uM; format: functional
Procedure, shortened: (§1)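 Rat L6 myoblasts grown 14 days in MEMalpha + 2% FBS to fuse into myocytes, then serum-depleted 5 h. Uptake of 0.1 mM [1-14C]2-deoxyglucose in Dulbecco's PBS (+Ca, Mg) for 10 min at room temperature, stopped by ice-cold saline washes. Cells dissolved in 0.1 M NaOH and scintillation counted. Reported relative to 1 µM insulin set at 1.0.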

3T3-L1 [2] = assay: In vitro fold stimulation of glucose transporter protein in 3T3-L1 adipocytes at a concentration of 10 uM; format: functional, Mus musculus
Procedure, shortened: (§2)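 Differentiated 3T3-L1 adipocytes (days 7–11 after start of differentiation) exposed to compound in DMEM + 10% FBS, 0.1% DMSO final, medium renewed with fresh drug after 24 h, total 48 h. Triton X-100/EDTA/DTT extracts dot-blotted, probed with affinity-purified rabbit anti-GLUT1 (0.5 μg/mL) then 125I goat anti-rabbit IgG, gamma-counted; transporter quantified against basal-extract standard curve, fold over DMSO control.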

[3] = In vitro stimulation of 2-Deoxyglucose uptake in L6 myocytes from rat skeletal myoblasts at a concentration of 3 uM; format: functional; procedure, shortened: as §1
Mus musculus [4] = assay: Compound was evaluated for in vivo for % glucose normalization in mice at a concentration of 10 mg/kg.; format: functional
Procedure, shortened: (§3)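 Six- to eight-week-old C57BL/6J-ob/ob mice, acclimated 1 week, bled retroorbitally before treatment. Oral gavage once daily for four days in 0.25% (w/v) methylcellulose in water, unadjusted pH. Bled again 24 h after the fourth dose. Plasma glucose read by hexokinase UV method. Expressed as % normalization: vehicle = 0%, ciglitazone 50 mg/kg = 100%.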

Mus musculus [5] = assay: In vivo percent glucose normalization in mice at a concentration of 25 mg/kg; format: functional; procedure, shortened: as §3
3T3-L1 [6] = assay: In vitro fold stimulation of glucose transporter protein in 3T3-L1 adipocytes at a concentration of 30 uM; format: functional, Mus musculus; procedure, shortened: as §2
[7] = In vitro stimulation of 2-Deoxyglucose uptake in L6 myocytes from rat skeletal myoblasts at a concentration of 30 uM; format: functional; procedure, shortened: as §1
Mus musculus [8] = assay: Compound was evaluated for in vivo for % glucose normalization in mice at a concentration of 5 mg/kg.; format: functional; procedure, shortened: as §3
Mus musculus [9] = assay: Compound was evaluated for in vivo for % glucose normalization in mice at a concentration of 2.5 mg/kg.; format: functional; procedure, shortened: as §3

Row | SMILES | 2-DG uptake stimulation [1] | GT fold stimulation (3T3-L1 [2]) | 2-DG uptake stimulation [3] | Glucose normalisation (Mus musculus [4]) [%] | Glucose normalisation (Mus musculus [5]) [%] | GT fold stimulation (3T3-L1 [6]) | 2-DG uptake stimulation [7] | Glucose normalisation (Mus musculus [8]) [%] | Glucose normalisation (Mus musculus [9]) [%]
1 | O=C1NC(=O)C(Cc2ccc3c(c2)CCC(Cc2ccccn2)O3)S1 (centres undefined) | 0.96 | 1.48 | 0.76 | 49 | 74 | 1.42 | 0.96 | – | –
2 | O=C1NC(=O)C(Cc2ccc3c(c2)CC(CC2CCCCC2)O3)S1 (centres undefined) | 1.39 | 1.14 | 0.88 | – | 19 | 1.41 | 1.71 | – | –
3 | CC1(C2Cc3cc(CC4SC(=O)NC4=O)ccc3O2)CCCCC1 (centres undefined) | 0.93 | 1.11 | 0.8 | 33 | 80 | 1.22 | 1.67 | – | –
4 | O=C1NC(=O)C(Cc2ccc3c(c2)CC(C2CCCCC2)O3)S1 (centres undefined) | 1.85 | 1.25 | 1.1 | – | 23 | 1.42 | 1.66 | – | –
5 | O=C1NC(=O)C(Cc2ccc3c(c2)CC2(CCCCC2)CO3)S1 (centres undefined) | 1.27 | 0.8 | 1.15 | 6 | 68 | 1.23 | 1.38 | – | –
6 | O=C1NC(=O)C(Cc2ccc3c(c2)CCC(C2CCCCC2)O3)S1 (centres undefined) | 2.08 | 1.03 | 1.28 | 75 | 69 | 1.23 | 2.23 | 65 | 5
7 | O=C1NC(=O)C(Cc2ccc3c(c2)CCC2(CCCCC2)O3)S1 (centres undefined) | 1.52 | 0.97 | 0.97 | – | 35 | 1.2 | 1.22 | – | –
8 | O=C1NC(=O)C(Cc2ccc3c(c2)CCC(Cc2ccccc2)(Cc2ccccc2)O3)S1 (centres undefined) | 0.86 | 1.03 | 0.73 | – | 12 | 1.23 | 0.44 | – | –
9 | O=C1NC(=O)C(Cc2ccc3c(c2)CC[C@H](Cc2ccccc2)O3)S1 (some centres undefined) [ENGLITAZONE] | 0.91 | 1.13 | 0.77 | 90 | 88 | 1.24 | 1.27 | 73 | 31
10 | CCC1(CC)CCc2cc(CC3SC(=O)NC3=O)ccc2O1 (centres undefined) | 1.33 | 1.08 | 1.01 | – | 24 | 1.21 | 1.38 | – | –
11 | O=C1NC(=O)C(Cc2ccc3c(c2)CCC(Cc2ccc(OCc4ccccc4)cc2)O3)S1 (centres undefined) | 1.53 | 1.48 | 1.42 | 100 | 95 | 1.59 | 1.34 | 73 | 19
12 | CC1(COc2ccc(CC3SC(=O)NC3=O)cc2)CCCCC1 (centres undefined) [CIGLITAZONE] | 1.02 | 1.49 | 0.82 | 52 | 84 | 1.51 | 0.68 | – | –
13 | O=C1NC(=O)C(Cc2ccc3c(c2)CCC(CC2CCCCC2)O3)S1 (centres undefined) | 1.55 | 1.02 | 1.14 | – | 7 | 1.28 | 0.68 | – | –
14 | COc1ccc(CC2CCc3cc(CC4SC(=O)NC4=O)ccc3O2)cc1 (centres undefined) | 1.15 | 1.08 | 0.92 | 68 | 85 | 1.21 | 0.69 | 10 | –
15 | O=C1NC(=O)C(Cc2ccc3c(c2)CC[C@@H](Cc2ccccc2)O3)S1 (some centres undefined) | 0.9 | 1.13 | 0.77 | 47 | 73 | 1.17 | 1.23 | 41 | –
16 | O=C1NC(=O)C(Cc2ccc3c(c2)CCC(Cc2ccc(O)cc2)O3)S1 (centres undefined) | 1.24 | 1.25 | 1.04 | 55 | 100 | 1.34 | 1.03 | – | –
17 | O=C1NC(=O)C(Cc2ccc3c(c2)CCC2(CCCCCC2)O3)S1 (centres undefined) | 0.99 | 0.94 | 1.32 | – | 0 | 1.12 | 0.43 | – | –
18 | O=C1NC(=O)C(Cc2ccc3c(c2)CCC(Cc2ccccc2)O3)S1 (centres undefined) | 1.29 | 1.14 | 0.91 | 70 | 91 | 1.48 | 1.14 | 48 | 29
19 | O=C1NC(=O)C(Cc2ccc3c(c2)CCC(c2ccccc2)O3)S1 (centres undefined) | 0.95 | 1.05 | 0.78 | 0 | 70 | 1.37 | 1.15 | – | –
20 | O=C1NC(=O)C(Cc2ccc3c(c2)CC(c2ccccc2)O3)S1 (centres undefined) | 0.99 | 1.14 | 0.76 | 6 | 85 | 1.42 | 1.3 | – | –
21 | O=C1NC(=O)C(Cc2ccc3c(c2)C(Cc2ccccc2)CO3)S1 (centres undefined) | 1.25 | 1.09 | 0.85 | – | 0 | 1.31 | 1.4 | – | –
22 | O=C1NC(=O)C(Cc2ccc3c(c2)C(c2ccccc2)CO3)S1 (centres undefined) | 1.24 | 1.13 | 1.05 | – | 32 | 1.19 | 1.42 | – | –
23 | O=C1NC(=O)C(Cc2ccc3c(c2)CC2(CCCCC2)O3)S1 (centres undefined) | 1.28 | 1.15 | 0.85 | – | 56 | 1.36 | 1.62 | – | –
24 | O=C1NC(=O)C(Cc2ccc3c(c2)CCC2(CCCC2)O3)S1 (centres undefined) | 1.06 | 0.95 | 0.79 | 64 | 52 | 1.1 | 1.18 | 50 | 0
25 | O=C1NC(=O)C(Cc2ccc3c(c2)CC(Cc2ccccc2)O3)S1 (centres undefined) | 1.11 | 1.34 | 0.91 | 95 | 100 | 1.51 | 1.51 | 65 | 0

Reference: ChEMBL document CHEMBL1125908, “Substituted dihydrobenzopyran and dihydrobenzofuran thiazolidine-2,4-diones as hypoglycemic agents” (1991)
